Activity calls are given as the source filed them. The rule behind the calls is not given here.
How the values were obtained:
PC-3 = experiment: Cytotoxicity against human PC3 cells after 48 hrs by MTT assay; type: functional, cell-based; conditions: PC-3, 48 h
Procedure, shortened: (§1)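 1 × 10⁴ cells, counted by trypan blue exclusion, were incubated in 96-well plates with a concentration series for 48 h at 37 °C in DMEM with 10% FBS. MTT reagent (5 mg/ml) was added and absorbance read at 570 nm. IC50 was taken from a plot of % viability versus control against concentration. Compounds were first screened at 100 µM, and only those giving ≥50% cytotoxicity went to dose-response.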

MDA-MB-453 = experiment: Cytotoxicity against human MDA-MB-453 cells after 48 hrs by MTT assay; type: functional, cell-based; conditions: MDA-MB-453, 48 h; procedure, shortened: as §1
MDA-MB-231 = experiment: Cytotoxicity against human MDA-MB-231 cells after 48 hrs by MTT assay; type: functional, cell-based; conditions: MDA-MB-231, 48 h; procedure, shortened: as §1
HeLa = experiment: Cytotoxicity against human HeLa cells after 48 hrs by MTT assay; type: functional, cell-based; procedure, shortened: as §1
HT-29 = experiment: Cytotoxicity against human HT-29 cells after 48 hrs by MTT assay; type: functional, cell-based; conditions: HT-29, 48 h; procedure, shortened: as §1
[1] = Cytotoxicity against human ME180 cells after 48 hrs by MTT assay; type: functional, cell-based; conditions: ME-180, 48 h; procedure, shortened: as §1
MCF7 [2] = experiment: Cytotoxicity against human MCF7 cells after 48 hrs by MTT assay; type: functional, cell-based; conditions: MCF7, 48 h; procedure, shortened: as §1
MCF7 [3] = experiment: Induction of morphological change in human MCF7 cells assessed as cell shrinkage at 10 uM after 48 hrs by acridine orange and ethidium bromide staining based fluorescence microscopic analysis; type: functional
Procedure, shortened: (§2)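 MCF-7 cells were plated at 1 × 10⁶ cells/ml and treated with compound for 48 h. After acridine orange/ethidium bromide dual staining, cells were viewed 30 min later by fluorescence microscopy through a blue filter. Green homogeneous nuclei were scored as intact, condensed or fragmented chromatin as apoptotic, and orange-red nuclei as late apoptotic/necrotic. At least 200 cells were counted in random fields, and each test was done three times.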

MCF7 [4] = experiment: Cell cycle arrest in human MCF7 cells assessed as accumulation at G2/M phase at 5 uM after 48 hrs by propidium iodide staining (reference value: 14.9%); type: functional
MCF7 [5] = experiment: Induction of morphological change in human MCF7 cells assessed as chromatin condensation with destructive fragmentation of nucleus at 10 uM after 48 hrs by acridine orange and ethidium bromide staining based fluorescence microscopic analysis; type: functional, cell-based; procedure, shortened: as §2
MCF7 [6] = experiment: Cell cycle arrest in human MCF7 cells assessed as accumulation at S phase at 10 uM after 48 hrs by propidium iodide staining (reference value: 10.2%); type: functional
MCF7 [7] = experiment: Ratio of etoposide IC50 to compound IC50 for human MCF7 cells; type: functional
MCF7 [8] = experiment: Cell cycle arrest in human MCF7 cells assessed as accumulation at G0/G1 phase at 10 uM after 48 hrs by propidium iodide staining (reference value: 69.2%); type: functional
MCF7 [9] = experiment: Cell cycle arrest in human MCF7 cells assessed as accumulation at G2/M phase at 10 uM after 48 hrs by propidium iodide staining (reference value: 14.9%); type: functional
MCF7 [10] = experiment: Induction of morphological change in human MCF7 cells assessed as membrane blebbing at 10 uM after 48 hrs by acridine orange and ethidium bromide staining based fluorescence microscopic analysis; type: functional, cell-based; procedure, shortened: as §2
MCF7 [11] = experiment: Cell cycle arrest in human MCF7 cells assessed as accumulation at S phase at 5 uM after 48 hrs by propidium iodide staining (reference value: 10.2%); type: functional
MCF7 [12] = experiment: Induction of apoptosis in human MCF7 cells assessed as increase of early apoptotic cells at 5 uM after 48 hrs by acridine orange and ethidium bromide staining based fluorescence microscopic analysis; type: functional, cell-based; procedure, shortened: as §2
MCF7 [13] = experiment: Induction of apoptosis in human MCF7 cells assessed as increase of late apoptotic/necrotic cells at 10 uM after 48 hrs by acridine orange and ethidium bromide staining based fluorescence microscopic analysis; type: functional, cell-based; procedure, shortened: as §2
MCF7 [14] = experiment: Cell cycle arrest in human MCF7 cells assessed as accumulation at G0/G1 phase at 5 uM after 48 hrs by propidium iodide staining (reference value: 69.2%); type: functional

Row | Structure (SMILES) | IC50 (PC-3) | IC50 (MDA-MB-453) | IC50 (MDA-MB-231) | IC50 (HeLa) | IC50 (HT-29) | IC50 [1] | IC50 (MCF7 [2]) | Activity (MCF7 [3]) | Activity (MCF7 [4]) | Activity (MCF7 [5]) | Activity (MCF7 [6]) | Ratio IC50 (MCF7 [7]) | Activity (MCF7 [8]) | Activity (MCF7 [9]) | Activity (MCF7 [10]) | Activity (MCF7 [11]) | Activity (MCF7 [12]) | Activity (MCF7 [13]) | Activity (MCF7 [14])
1 | CC1(C)CC[C@]2(C(=O)O)CC[C@]3(C)C(=CC[C@@H]4[C@@]5(C)CC[C@H](O)C(C)(C)[C@@H]5CC[C@]43C)[C@@H]2C1 [OLEANOLIC_ACID] | > 100 µM | > 100 µM | > 100 µM | > 100 µM | > 100 µM | > 100 µM | > 100 µM | – | – | – | – | – | – | – | – | – | – | – | –
2 | COc1cc([C@@H]2c3cc4c(cc3[C@@H](O[C@@H]3O[C@@H]5CO[C@@H](C)O[C@H]5[C@H](O)[C@H]3O)[C@H]3COC(=O)[C@H]23)OCO4)cc(OC)c1O [ETOPOSIDE] | 14.4 µM | – | 24.2 µM | 4.71 µM | 21.4 µM | 8.9 µM | 23.9 µM | – | – | – | – | – | – | – | – | – | – | – | –
3 | COC(=O)[C@]12CCC(C)(C)C[C@H]1C1=CC[C@@H]3[C@@]4(C)Cc5c(-c6ccccc6)nc(=S)[nH]c5C(C)(C)[C@@H]4CC[C@@]3(C)[C@]1(C)CC2 | > 100 µM | 40.6 µM | 75.5 µM | 75.4 µM | 69 µM | > 100 µM | 30.9 µM | – | – | – | – | – | – | – | – | – | – | – | –
4 | COC(=O)[C@]12CCC(C)(C)C[C@H]1C1=CC[C@@H]3[C@@]4(C)Cc5c(noc5-c5ccccc5)C(C)(C)[C@@H]4CC[C@@]3(C)[C@]1(C)CC2 | > 100 µM | > 100 µM | > 100 µM | > 100 µM | > 100 µM | > 100 µM | 88.2 µM | – | – | – | – | – | – | – | – | – | – | – | –
5 | COC(=O)[C@]12CCC(C)(C)C[C@H]1C1=CC[C@@H]3[C@@]4(C)Cc5c(-c6ccccc6)nc(N)nc5C(C)(C)[C@@H]4CC[C@@]3(C)[C@]1(C)CC2 | 75.3 µM | 12.6 µM | 16.3 µM | 45.1 µM | 30.7 µM | 16.7 µM | 10.6 µM | Active | 17.8% | Active | 19.8% | 2 | 59.4% | 14.2% | Active | 13% | Active | Active | 62.4%
6 | COC(=O)[C@]12CCC(C)(C)C[C@H]1C1=CC[C@@H]3[C@@]4(C)CCC(=O)C(C)(C)[C@@H]4CC[C@@]3(C)[C@]1(C)CC2 | > 100 µM | > 100 µM | > 100 µM | > 100 µM | > 100 µM | > 100 µM | 78.7 µM | – | – | – | – | – | – | – | – | – | – | – | –
7 | COC(=O)[C@]12CCC(C)(C)C[C@H]1C1=CC[C@@H]3[C@@]4(C)Cc5c(-c6ccccc6)nc(=O)[nH]c5C(C)(C)[C@@H]4CC[C@@]3(C)[C@]1(C)CC2 | 87.4 µM | 96.7 µM | > 100 µM | > 100 µM | > 100 µM | > 100 µM | 78.9 µM | – | – | – | – | – | – | – | – | – | – | – | –
8 | COc1cccc2c1C(=O)c1c(O)c3c(c(O)c1C2=O)C[C@@](O)(C(=O)CO)C[C@@H]3O[C@H]1C[C@H](N)[C@H](O)[C@H](C)O1 [DOXORUBICIN] | 0.19 µM | 1.99 µM | – | 0.36 µM | – | 0.39 µM | – | – | – | – | – | – | – | – | – | – | – | – | –
9 | COC(=O)[C@]12CCC(C)(C)C[C@H]1C1=CC[C@@H]3[C@@]4(C)C[C@@H]5C(=NN[C@H]5c5ccccc5)C(C)(C)[C@@H]4CC[C@@]3(C)[C@]1(C)CC2 | > 100 µM | > 100 µM | > 100 µM | > 100 µM | > 100 µM | > 100 µM | 96.6 µM | – | – | – | – | – | – | – | – | – | – | – | –
10 | COC(=O)[C@]12CCC(C)(C)C[C@H]1C1=CC[C@@H]3[C@@]4(C)Cc5c(nn(-c6ccccc6)c5-c5ccccc5)C(C)(C)[C@@H]4CC[C@@]3(C)[C@]1(C)CC2 | > 100 µM | > 100 µM | > 100 µM | > 100 µM | > 100 µM | > 100 µM | > 100 µM | – | – | – | – | – | – | – | – | – | – | – | –
11 | COC(=O)[C@]12CCC(C)(C)C[C@H]1C1=CC[C@@H]3[C@@]4(C)C/C(=C\c5ccccc5)C(=O)C(C)(C)[C@@H]4CC[C@@]3(C)[C@]1(C)CC2 | > 100 µM | > 100 µM | > 100 µM | > 100 µM | > 100 µM | > 100 µM | 71.7 µM | – | – | – | – | – | – | – | – | – | – | – | –
